Measured values: the RNAGym collection of RNA variant scans (doi:10.1126/science.aae0568)
This sample holds only a part of the variants without activity.

B1: tRNA (parent)
chain: GUUCCGUUGGCGUAAUGGUAACGCGUCUCCCUCCUAAGGAGAAGACUGCGGGUUCGAGUCCCGUACGGAACG

Variants of: B1
Experiment: yeast fitness relative to wild type (ratio to wild type); higher = fitter; tRNA-Arg(CCU), competitive growth, 37 C, YPD
Summary of the method: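 Gene amplicons from the start population and from each of six end populations were read by 100-nucleotide paired-end sequencing. Those end populations came from pooled Saccharomyces cerevisiae strains carrying tRNA-Arg(CCU) gene variants at the native locus, competed in YPD at 37°C for 24 hours. Fitness relative to wild type was worked out from changes in genotype frequencies. Genotypes needed ≥ 100 starting reads, and estimates < 0.5 were set to 0.5.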

Variant	yeast fitness
G25A C30A G38A A43G C46U A57U	0.614
G25A C29U A69C	0.807
C24U G51A A57U	≤ 0.5
C24U U26G U35A C62A	≤ 0.5
C24U C31G C46U	0.562
C24U U35C C55G A70U	0.569
C24U U53A C66U	0.55
C24U A69C A70C	0.536
G25A C29A	0.609
G25A A43G C49U U64C	0.924
C24U C46A U64C	0.973
G25A A40G C55G	≤ 0.5
C24U G68A	0.697
C24U C33U G48A C61U	≤ 0.5
C24U C49G G56C G58A	0.57
C24U C30U G63A	0.502
C24U G25C C61A	≤ 0.5
G25A C29A A57C A70G	≤ 0.5
C24U C61G C66U A69U	0.539
C24U U47C G48A C62G A69U	≤ 0.5
C24U C27U A43C	1.04

Variant	yeast fitness
C24U C30A A65G	≤ 0.5
C24U C34U A69C	0.502
C24U A45G C46G C55G	0.588
C24U C27G A65C	≤ 0.5
C24U C29U A36U A70C	≤ 0.5
G25A A43C	0.975
G25A A43G	0.949
G25A A43U	0.842
G25A A40C C66U A70C	≤ 0.5
C24U U26G	0.987
C24U U26C	0.986
C24U U26A	0.938
G25A C29U C31G	≤ 0.5
G25A C29U C31U	0.57
C24U C60G A70C	0.562
C24U C60G C66G	≤ 0.5
C24U A45U C55U	0.569
C24U C34G G56A	≤ 0.5
C24U G50A	0.844
C24U G39A A70C	0.668
G25A A36G A45C	0.929

Variant	yeast fitness
C24U C33U G41A C61U	≤ 0.5
C24U C34G A45U G68C	≤ 0.5
G25A C27G G67C	≤ 0.5
C24U U59A C62A	≤ 0.5
C24U U35C G38C	0.677
C24U U35G A42G G51A	≤ 0.5
C24U U26A G68A	0.604
G25A C30A C34A A69C	≤ 0.5
C24U C31G G50A U64C	≤ 0.5
G25A C30U C62U	0.583
G25A	0.984
G25A C29U A57U C62A A69G	≤ 0.5
C24U G38C G52C	≤ 0.5
C24U U35C C66U	≤ 0.5
C24U U32G A40U A65C	≤ 0.5
C24U C49U U54G	0.588
C24U C29A U32A C46G A70U	≤ 0.5
C24U C30U A57G C66U	0.538
C24U U28G C33G C34U A36G A40G A70C	≤ 0.5
C24U G44A C55G G56A A57U	0.79
C24U C60G A65U	≤ 0.5

Variant	yeast fitness
C24U C55A	0.655
C24U U53C C60G	≤ 0.5
C24U U26G G41A A57U	0.641
G25A C31A G51C C55G A57U C66U	≤ 0.5
G25A A37U G41A C62G	≤ 0.5
C24U U28C G52C C60G	0.524
C24U A45G G68C	0.641
C24U C49U A65U	0.577
C24U C62A	0.684
G25A A43U G56A	0.718
C24U C30U A40C G68C	0.545
C24U A57C C60U G67C	≤ 0.5
C24U U47A C61A	≤ 0.5
C24U C31G C34G A43U G68C A69G	≤ 0.5
C24U C31A C34U	≤ 0.5
C24U C33U	0.747
C24U C29U C49U G51U	≤ 0.5
C24U G39A	0.875
C24U G39C	0.735
C24U G51A	0.675
